Experimental data: ChEMBL document CHEMBL4330096, “Discovery of potent and selective 5-azaindazole inhibitors of leucine-rich repeat kinase 2 (LRRK2) - Part 1” (Bioorg Med Chem Lett, 2019)

Assays:
[1] = molecular target: Phosphorylase kinase (Homo sapiens) (UniProt P15735+P46020+P46019+Q93100+Q16816); test: Inhibition of PHK (unknown origin) at 10 uM relative to control; assay type: protein-complex assay
Procedure, shortened: (§1)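 Single-concentration screen of each compound against a 59-protein-kinase panel, run at 10 µM or 1 µM. Activity relative to control is shown as a heat map across the panel.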

[2] = molecular target: T1, Serine/threonine-protein kinase Nek2 (Homo sapiens) (UniProt P51955); test: Inhibition of NEK2a (unknown origin) at 10 uM relative to control; procedure, shortened: as §1
T1 sequence (whole entry): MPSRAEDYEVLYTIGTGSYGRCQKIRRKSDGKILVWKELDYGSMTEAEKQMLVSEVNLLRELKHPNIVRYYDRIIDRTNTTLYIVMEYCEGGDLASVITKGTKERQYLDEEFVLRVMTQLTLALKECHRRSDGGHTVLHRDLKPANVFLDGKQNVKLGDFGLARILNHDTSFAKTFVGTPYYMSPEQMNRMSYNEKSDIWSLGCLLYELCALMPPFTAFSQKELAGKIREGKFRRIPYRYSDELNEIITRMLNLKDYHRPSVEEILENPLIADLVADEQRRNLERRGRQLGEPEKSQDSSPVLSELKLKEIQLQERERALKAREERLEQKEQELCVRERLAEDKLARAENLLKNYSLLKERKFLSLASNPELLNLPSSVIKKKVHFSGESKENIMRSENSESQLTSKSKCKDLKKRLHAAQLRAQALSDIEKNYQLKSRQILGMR

[3] = molecular target: Calcium/calmodulin-dependent protein kinase type 1 (Homo sapiens) (UniProt Q14012); test: Inhibition of CAMK1 (unknown origin) at 1 uM relative to control
Procedure, shortened: (§2)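 Single-point screen of each compound against a panel of 59 protein kinases, at 1 or 10 μM. The panel data are also summarised as a rescaled geometric mean selectivity score.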

[4] = molecular target: T2, Protein kinase C zeta type (Homo sapiens) (UniProt Q05513); test: Inhibition of PKCz (unknown origin) at 1 uM relative to control; procedure, shortened: as §1
T2 sequence (whole entry): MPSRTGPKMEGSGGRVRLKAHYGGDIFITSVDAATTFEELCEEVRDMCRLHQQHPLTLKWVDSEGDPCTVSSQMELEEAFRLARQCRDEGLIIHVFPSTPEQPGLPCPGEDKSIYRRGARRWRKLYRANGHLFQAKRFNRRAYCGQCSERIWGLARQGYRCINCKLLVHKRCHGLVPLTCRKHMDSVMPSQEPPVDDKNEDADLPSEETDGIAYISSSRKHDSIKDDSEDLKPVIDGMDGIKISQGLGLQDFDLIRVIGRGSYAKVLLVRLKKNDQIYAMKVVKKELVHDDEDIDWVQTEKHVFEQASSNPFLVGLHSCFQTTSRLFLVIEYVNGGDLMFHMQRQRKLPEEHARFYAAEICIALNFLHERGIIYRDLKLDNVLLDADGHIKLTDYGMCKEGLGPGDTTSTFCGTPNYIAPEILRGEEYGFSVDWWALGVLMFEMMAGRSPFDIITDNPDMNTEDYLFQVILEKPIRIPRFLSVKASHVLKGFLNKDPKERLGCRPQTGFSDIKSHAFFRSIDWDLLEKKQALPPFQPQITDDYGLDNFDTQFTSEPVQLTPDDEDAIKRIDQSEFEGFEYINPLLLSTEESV

[5] = molecular target: MAP kinase-interacting serine/threonine-protein kinase 1 (Homo sapiens) (UniProt Q9BUB5); test: Inhibition of MNK1 (unknown origin) at 1 uM relative to control; procedure, shortened: as §1
[6] = molecular target: Serine/threonine-protein kinase N2 (Homo sapiens) (UniProt Q16513); test: Inhibition of PRK2 (unknown origin) at 1 uM relative to control; procedure, shortened: as §1
[7] = molecular target: T3, Ephrin type-B receptor 3 (Homo sapiens) (UniProt P54753); test: Inhibition of EPHB3 (unknown origin) at 1 uM relative to control; procedure, shortened: as §2
T3 sequence (whole entry): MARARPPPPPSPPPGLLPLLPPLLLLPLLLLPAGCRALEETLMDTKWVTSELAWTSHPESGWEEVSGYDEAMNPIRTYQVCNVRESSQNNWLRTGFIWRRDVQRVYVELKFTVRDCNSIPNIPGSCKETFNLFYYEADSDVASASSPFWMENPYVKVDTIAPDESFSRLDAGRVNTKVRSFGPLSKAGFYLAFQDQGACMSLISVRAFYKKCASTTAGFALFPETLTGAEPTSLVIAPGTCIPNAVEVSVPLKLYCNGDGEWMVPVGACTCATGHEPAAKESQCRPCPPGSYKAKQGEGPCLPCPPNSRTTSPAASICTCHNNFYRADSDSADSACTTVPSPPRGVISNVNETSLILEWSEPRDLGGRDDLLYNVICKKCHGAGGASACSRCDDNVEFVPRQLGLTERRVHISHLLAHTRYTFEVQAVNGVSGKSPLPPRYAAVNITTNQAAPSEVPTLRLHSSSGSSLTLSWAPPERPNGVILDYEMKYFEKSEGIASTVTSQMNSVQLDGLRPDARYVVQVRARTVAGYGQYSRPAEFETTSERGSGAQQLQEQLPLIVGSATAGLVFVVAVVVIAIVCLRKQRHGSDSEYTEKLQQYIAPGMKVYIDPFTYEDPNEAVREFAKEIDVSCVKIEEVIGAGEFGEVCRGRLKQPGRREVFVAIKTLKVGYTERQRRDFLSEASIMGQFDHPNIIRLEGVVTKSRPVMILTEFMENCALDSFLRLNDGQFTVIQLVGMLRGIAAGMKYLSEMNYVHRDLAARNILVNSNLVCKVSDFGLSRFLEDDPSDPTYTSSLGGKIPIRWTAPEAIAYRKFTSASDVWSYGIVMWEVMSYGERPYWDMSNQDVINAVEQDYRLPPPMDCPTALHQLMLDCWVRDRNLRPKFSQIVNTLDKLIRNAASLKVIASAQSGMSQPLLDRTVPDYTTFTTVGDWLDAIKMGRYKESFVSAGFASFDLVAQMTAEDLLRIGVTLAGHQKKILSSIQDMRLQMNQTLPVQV

[8] = molecular target: Homeodomain-interacting protein kinase 2 (Homo sapiens) (UniProt Q9H2X6); test: Inhibition of HIPK2 (unknown origin) at 1 uM relative to control; procedure, shortened: as §2
[9] = molecular target: Mitogen-activated protein kinase 1 (Homo sapiens) (UniProt P28482); test: Inhibition of ERK2 (unknown origin) at 1 uM relative to control; procedure, shortened: as §2
Mitogen-activated protein kinase 1 (Homo sapiens), sequence (P28482 whole entry): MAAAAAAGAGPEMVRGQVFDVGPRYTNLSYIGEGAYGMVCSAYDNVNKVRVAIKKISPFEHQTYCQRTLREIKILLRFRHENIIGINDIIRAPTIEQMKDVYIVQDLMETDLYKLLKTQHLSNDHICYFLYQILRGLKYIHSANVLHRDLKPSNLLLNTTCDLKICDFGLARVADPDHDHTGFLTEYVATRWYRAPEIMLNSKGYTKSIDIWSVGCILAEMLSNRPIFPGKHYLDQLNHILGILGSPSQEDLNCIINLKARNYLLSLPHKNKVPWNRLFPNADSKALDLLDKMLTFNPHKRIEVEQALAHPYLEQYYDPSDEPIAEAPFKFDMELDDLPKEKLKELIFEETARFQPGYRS

MAP kinase-interacting serine/threonine-protein kinase 1 (Homo sapiens), sequence (Q9BUB5 whole entry, looked up): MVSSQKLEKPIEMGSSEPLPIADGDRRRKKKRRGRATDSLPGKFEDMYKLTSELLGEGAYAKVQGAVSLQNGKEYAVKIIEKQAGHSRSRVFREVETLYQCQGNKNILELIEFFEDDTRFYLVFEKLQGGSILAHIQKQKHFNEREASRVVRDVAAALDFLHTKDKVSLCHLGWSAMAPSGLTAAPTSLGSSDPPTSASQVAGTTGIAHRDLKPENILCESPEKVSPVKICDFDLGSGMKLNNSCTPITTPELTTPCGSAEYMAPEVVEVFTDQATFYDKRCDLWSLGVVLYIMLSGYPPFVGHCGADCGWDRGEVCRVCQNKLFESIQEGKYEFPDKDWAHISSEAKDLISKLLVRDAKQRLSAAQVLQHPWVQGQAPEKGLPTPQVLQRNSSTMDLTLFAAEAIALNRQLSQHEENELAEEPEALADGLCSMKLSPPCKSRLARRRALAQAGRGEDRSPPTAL
Serine/threonine-protein kinase N2 (Homo sapiens), sequence (Q16513 whole entry, looked up): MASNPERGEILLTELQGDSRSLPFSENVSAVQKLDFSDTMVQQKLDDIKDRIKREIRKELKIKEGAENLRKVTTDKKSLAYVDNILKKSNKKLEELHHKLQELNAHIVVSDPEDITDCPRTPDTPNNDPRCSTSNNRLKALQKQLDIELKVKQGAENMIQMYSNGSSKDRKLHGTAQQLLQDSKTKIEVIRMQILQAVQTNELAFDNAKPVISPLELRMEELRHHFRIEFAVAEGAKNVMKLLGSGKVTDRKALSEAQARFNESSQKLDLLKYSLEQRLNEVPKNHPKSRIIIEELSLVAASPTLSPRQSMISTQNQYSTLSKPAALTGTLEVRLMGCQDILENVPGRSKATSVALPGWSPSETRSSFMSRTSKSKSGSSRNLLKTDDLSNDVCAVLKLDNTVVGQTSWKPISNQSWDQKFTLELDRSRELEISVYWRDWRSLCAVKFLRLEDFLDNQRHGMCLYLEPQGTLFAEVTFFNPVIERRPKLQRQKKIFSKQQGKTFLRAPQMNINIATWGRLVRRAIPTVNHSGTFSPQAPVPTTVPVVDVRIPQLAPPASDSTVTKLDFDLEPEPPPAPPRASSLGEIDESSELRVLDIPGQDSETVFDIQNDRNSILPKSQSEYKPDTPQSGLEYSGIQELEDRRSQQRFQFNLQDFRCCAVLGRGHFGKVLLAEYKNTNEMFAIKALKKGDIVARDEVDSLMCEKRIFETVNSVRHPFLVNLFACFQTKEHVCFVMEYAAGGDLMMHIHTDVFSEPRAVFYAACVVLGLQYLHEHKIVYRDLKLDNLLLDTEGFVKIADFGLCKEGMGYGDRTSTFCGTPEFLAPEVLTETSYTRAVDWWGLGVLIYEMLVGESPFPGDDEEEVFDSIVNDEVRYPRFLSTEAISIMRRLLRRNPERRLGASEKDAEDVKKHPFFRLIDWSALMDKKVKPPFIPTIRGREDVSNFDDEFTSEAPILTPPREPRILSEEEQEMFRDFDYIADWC
Homeodomain-interacting protein kinase 2 (Homo sapiens), sequence (Q9H2X6 whole entry, looked up): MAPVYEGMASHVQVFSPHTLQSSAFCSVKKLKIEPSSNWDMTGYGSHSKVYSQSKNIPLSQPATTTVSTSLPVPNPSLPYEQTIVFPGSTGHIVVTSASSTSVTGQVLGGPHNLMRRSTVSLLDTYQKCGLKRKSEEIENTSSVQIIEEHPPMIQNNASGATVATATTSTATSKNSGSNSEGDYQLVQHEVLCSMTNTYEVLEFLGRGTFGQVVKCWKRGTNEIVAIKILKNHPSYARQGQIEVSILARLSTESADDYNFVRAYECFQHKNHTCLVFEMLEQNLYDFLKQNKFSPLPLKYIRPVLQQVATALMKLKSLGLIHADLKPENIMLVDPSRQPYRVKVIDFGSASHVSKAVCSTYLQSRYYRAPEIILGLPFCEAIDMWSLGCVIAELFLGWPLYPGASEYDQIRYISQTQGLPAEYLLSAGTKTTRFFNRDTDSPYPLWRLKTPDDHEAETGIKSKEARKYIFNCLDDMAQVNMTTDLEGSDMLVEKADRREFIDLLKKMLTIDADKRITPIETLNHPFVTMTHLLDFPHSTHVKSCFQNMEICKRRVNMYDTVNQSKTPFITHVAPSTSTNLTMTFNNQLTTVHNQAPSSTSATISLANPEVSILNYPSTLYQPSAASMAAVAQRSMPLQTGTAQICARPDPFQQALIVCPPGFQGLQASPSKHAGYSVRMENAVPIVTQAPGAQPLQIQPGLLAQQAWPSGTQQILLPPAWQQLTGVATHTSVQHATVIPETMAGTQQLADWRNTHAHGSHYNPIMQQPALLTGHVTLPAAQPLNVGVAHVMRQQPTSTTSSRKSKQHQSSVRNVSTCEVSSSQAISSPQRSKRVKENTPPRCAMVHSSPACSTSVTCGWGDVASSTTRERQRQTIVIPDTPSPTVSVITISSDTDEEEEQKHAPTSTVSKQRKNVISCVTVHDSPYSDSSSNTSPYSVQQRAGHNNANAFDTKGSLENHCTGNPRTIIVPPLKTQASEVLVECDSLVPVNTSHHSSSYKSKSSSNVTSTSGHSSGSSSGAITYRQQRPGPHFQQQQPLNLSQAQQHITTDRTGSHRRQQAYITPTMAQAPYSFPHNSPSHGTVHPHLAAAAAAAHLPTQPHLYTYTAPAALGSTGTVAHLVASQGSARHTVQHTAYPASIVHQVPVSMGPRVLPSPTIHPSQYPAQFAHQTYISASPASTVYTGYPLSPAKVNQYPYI
Calcium/calmodulin-dependent protein kinase type 1 (Homo sapiens), sequence (Q14012 whole entry, looked up): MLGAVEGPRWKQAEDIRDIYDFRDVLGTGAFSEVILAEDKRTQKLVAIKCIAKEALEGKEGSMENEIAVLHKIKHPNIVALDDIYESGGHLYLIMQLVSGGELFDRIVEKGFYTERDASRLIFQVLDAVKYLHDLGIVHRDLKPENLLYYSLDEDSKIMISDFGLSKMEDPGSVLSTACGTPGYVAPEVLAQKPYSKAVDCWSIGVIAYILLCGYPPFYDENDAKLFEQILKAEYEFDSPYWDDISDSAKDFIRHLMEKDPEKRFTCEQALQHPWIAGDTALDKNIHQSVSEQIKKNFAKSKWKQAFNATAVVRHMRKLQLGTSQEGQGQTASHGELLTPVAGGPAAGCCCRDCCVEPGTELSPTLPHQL

## Cc1n[nH]c2ccnc(OC3CCCCC3)c12
[1]
  inhibition: 82%
[2]
  inhibition: 0%

## Cc1n[nH]c2ccnc(Nc3ccccc3F)c12
[1]
  inhibition: 45%
[2]
  inhibition: 2%

## c1cc(-c2n[nH]c3ccnc(OC4CCOCC4)c23)cc(N2CCOCC2)n1
[3]
  inhibition: 7%
[4]
  inhibition: 1%
[5]
  inhibition: 2%
[6]
  inhibition: 0%
[7]
  inhibition: 0%
[8]
  inhibition: 6%
[9]
  inhibition: 51%

## CC(C)n1cc(-c2n[nH]c3ccnc(OC4CCOCC4)c23)cn1
[3]
  inhibition: 36%
[4]
  inhibition: 14%
[5]
  inhibition: 0%
[6]
  inhibition: 24%
[7]
  inhibition: 0%
[8]
  inhibition: 9%
[9]
  inhibition: 49%

## Cc1n[nH]c2ccnc(NC3CCCCC3)c12
[1]
  inhibition: 60%
[2]
  inhibition: 0%
